{
  "source": "ChEMBL document CHEMBL3877293",
  "about": "“Synthesis and Antineoplastic Evaluation of Novel Unsymmetrical 1,3,4-Oxadiazoles” (J Med Chem, 2016)",
  "key": {"[1]": {"assay": "Cell cycle arrest in human MCF7 cells assessed as G2/M phase accumulation at 1 uM after 144 hrs by propidium iodide staining based flow cytometry (reference value: 16.3%)", "type": "functional"}, "[2]": {"assay": "Cell cycle arrest in human NB1 hTERT cells assessed as G1 phase accumulation at 1 uM after 48 hrs by propidium iodide staining based flow cytometry (reference value: 62.5%)", "type": "functional"}, "[3]": {"assay": "Cell cycle arrest in human PC3 cells assessed as G1 phase accumulation at 1 uM after 24 hrs by propidium iodide staining based flow cytometry (reference value: 67 +/- 1.47%)", "type": "functional", "settings": "PC-3"}, "[4]": {"assay": "Cell cycle arrest in human NB1 hTERT cells assessed as G2/M phase accumulation at 1 uM after 24 hrs by propidium iodide staining based flow cytometry (reference value: 35.7%)", "type": "functional"}, "A549": {"test_system": "A549", "assay": "Induction of apoptosis in human A549 cells assessed as late apoptotic cells at 5 uM after 72 hrs by Annexin-V FITC/propidium iodide staining based flow cytometry (reference value: 5.2%)", "type": "functional"}, "[5]": {"assay": "Cell cycle arrest in human HeLa cells assessed as G2/M phase accumulation at 1 uM after 8 hrs by propidium iodide staining based flow cytometry (reference value: 18.1%)", "type": "functional"}, "[6]": {"assay": "Cell cycle arrest in human LAN1 cells assessed as S phase accumulation at 1 uM after 24 hrs by propidium iodide staining based flow cytometry (reference value: 23.5 +/- 1.32%)", "type": "functional"}, "[7]": {"assay": "Cell cycle arrest in human NCI-H1299 cells assessed as G1 phase accumulation at 1 uM after 24 hrs by propidium iodide staining based flow cytometry (reference value: 61.2 +/- 1.69%)", "type": "functional"}, "SH-SY5Y": {"test_system": "SH-SY5Y", "assay": "Disruption of beta-tubulin network in human SH-SY5Y cells assessed as shorter microtubule bundles around nuclei at 1 uM after 24 hrs by DAPI staining based immunofluorescence microscopic analysis", "type": "cell-based", "method_in_brief": "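Cells seeded on glass coverslips (1 x 10^5/well), treated 24 h, fixed in 4% paraformaldehyde 15 min, permeabilized with 0.5% Triton X-100, blocked in 5% BSA/PBS, stained overnight at 4 °C with anti-β-tubulin (1:200) then fluorescent secondary antibody; nuclei counterstained with DAPI; microtubule organization and nuclear morphology examined by fluorescence microscopy.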"}, "HeLa [8]": {"test_system": "HeLa", "assay": "Induction of apoptosis in human HeLa cells assessed as early apoptotic cells at 5 uM after 48 hrs by Annexin-V FITC/propidium iodide staining based flow cytometry (reference value: 1.6%)", "type": "functional"}, "[9]": {"assay": "Cell cycle arrest in human MCF7 cells assessed as G1 phase accumulation at 1 uM after 24 hrs by propidium iodide staining based flow cytometry (reference value: 54.1 +/- 1.52%)", "type": "functional"}, "[10]": {"assay": "Cell cycle arrest in human RD cells assessed as G2/M phase accumulation at 1 uM after 24 hrs by propidium iodide staining based flow cytometry (reference value: 28.9 +/- 1.93%)", "type": "functional"}, "[11]": {"assay": "Antiproliferative activity against human RD cells after 72 hrs by XTT assay", "type": "functional, cell-based", "method_in_brief": "(§1)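 Cells plated at 1500–2000 per well by doubling time, treated after 24 h with a concentration series in six triplicate wells, and incubated 72 h without a medium change. XTT reagent was then added for 4 h at 37 °C and absorbance read at 490 nm. IC50 is the concentration halving absorbance versus untreated cells. Experiments run in triplicate.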"}, "HeLa [12]": {"test_system": "HeLa", "assay": "Cytotoxicity against human HeLa cells assessed as inhibition of colony formation after 2 weeks by crystal violet staining based assay", "type": "functional, cell-based", "method_in_brief": "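HeLa seeded at 100-200 cells/well in six-well plates and treated with 0.3 or 0.03 μM compound (DMSO control). Medium with compound changed every 3 days for about two weeks, until control colonies were visible. Colonies fixed and stained with 6.0% glutaraldehyde/0.5% crystal violet for 30 min, then counted against control. Done in triplicate.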"}, "[13]": {"assay": "Cell cycle arrest in human MCF7 cells assessed as G2/M phase accumulation at 1 uM treated for 24 hrs followed by compound washout measured after 24 hrs by propidium iodide staining based flow cytometry (reference value: 26.4%)", "type": "functional"}, "[14]": {"assay": "Cell cycle arrest in human HeLa cells assessed as S phase accumulation at 1 uM after 8 hrs by propidium iodide staining based flow cytometry (reference value: 19.2%)", "type": "functional"}, "[15]": {"assay": "Antiproliferative activity against human MRC5 cells after 72 hrs by XTT assay", "type": "cell-based", "settings": "MRC5, 72 h", "method_in_brief": "as §1"}, "[16]": {"assay": "Cell cycle arrest in human NB-1 cells assessed as G1 phase accumulation at 1 uM after 48 hrs by propidium iodide staining based flow cytometry (reference value: 85.9%)", "settings": "nb1, 48 h"}, "[17]": {"assay": "Cell cycle arrest in human NB1 hTERT cells assessed as G2/M phase accumulation at 1 uM after 72 hrs by propidium iodide staining based flow cytometry (reference value: 23.9%)", "type": "functional"}, "[18]": {"assay": "Cell cycle arrest in human Kelly cells assessed as S phase accumulation at 1 uM after 24 hrs by propidium iodide staining based flow cytometry (reference value: 16.1 +/- 1.28%)", "type": "functional"}, "[19]": {"assay": "Cell cycle arrest in human NB1 hTERT cells assessed as G1 phase accumulation at 1 uM after 24 hrs by propidium iodide staining based flow cytometry (reference value: 52.3%)", "type": "functional"}, "[20]": {"assay": "Cell cycle arrest in human NB1 hTERT cells assessed as sub G1 phase accumulation at 1 uM after 72 hrs by propidium iodide staining based flow cytometry relative to control", "type": "functional"}, "[21]": {"assay": "Cell cycle arrest in human NCI-H1299 cells assessed as G2/M phase accumulation at 1 uM after 24 hrs by propidium iodide staining based flow cytometry (reference value: 22.2 +/- 1.74%)", "type": "functional"}, "[22]": {"assay": "Cell cycle arrest in human NB-1 cells assessed as S phase accumulation at 1 uM after 72 hrs by propidium iodide staining based flow cytometry (reference value: 2.5%)", "settings": "nb1, 72 h"}, "[23]": {"assay": "Cell cycle arrest in human Kelly cells assessed as subG1 phase accumulation at 1 uM after 24 hrs by propidium iodide staining based flow cytometry relative to DMSO control", "type": "functional"}, "[24]": {"assay": "Cell cycle arrest in human NB-1 cells assessed as G2/M phase accumulation at 1 uM after 72 hrs by propidium iodide staining based flow cytometry (reference value: 15.8%)", "settings": "nb1, 72 h"}, "[25]": {"assay": "Antiproliferative activity against human LAN1 cells after 72 hrs by XTT assay", "type": "functional, cell-based", "settings": "LAN1, 72 h", "method_in_brief": "as §1"}, "[26]": {"assay": "Cell cycle arrest in human NCI-H1299 cells assessed as G2/M phase accumulation at 1 uM after 48 hrs by propidium iodide staining based flow cytometry (reference value: 11.8%)", "type": "functional"}, "[27]": {"assay": "Antiproliferative activity against human IBR3-G SV40 cells after 72 hrs by XTT assay", "type": "functional, cell-based", "settings": "IBR3-G SV40, 72 h", "method_in_brief": "as §1"}, "[28]": {"assay": "Cell cycle arrest in human RD cells assessed as G1 phase accumulation at 1 uM after 24 hrs by propidium iodide staining based flow cytometry (reference value: 56.7 +/- 1.48%)", "type": "functional"}, "[29]": {"assay": "Cell cycle arrest in human MCF7 cells assessed as G2/M phase accumulation at 1 uM after 24 hrs by propidium iodide staining based flow cytometry (reference value: 24.2 +/- 1.62%)", "type": "functional"}, "[30]": {"assay": "Cell cycle arrest in human NB-1 cells assessed as G2/M phase accumulation at 1 uM after 24 hrs by propidium iodide staining based flow cytometry (reference value: 21.2%)", "settings": "nb1, 24 h"}, "[31]": {"assay": "Cell cycle arrest in human NB1 hTERT cells assessed as S phase accumulation at 1 uM after 72 hrs by propidium iodide staining based flow cytometry (reference value: 3.6%)", "type": "functional"}},
  "note": "Activity calls are given as the source filed them. No cut-off for these calls is given here.",
  "data": [
    {"smiles": "Cc1[nH]c2c(c1-c1nnc(-c3ccccc3)o1)Cc1ccccc1-2", "values": [
      {"measurement": "Activity", "setting": "[1]", "value": 79.9, "unit": "%"},
      {"measurement": "Activity", "setting": "[2]", "value": 41.1, "unit": "%"},
      {"measurement": "Activity", "setting": "[3]", "value": 23.3, "unit": "%"},
      {"measurement": "Activity", "setting": "[4]", "value": 28.9, "unit": "%"},
      {"measurement": "Activity", "setting": "A549", "value": 41.7, "unit": "%"},
      {"measurement": "Activity", "setting": "[5]", "value": 45.3, "unit": "%"},
      {"measurement": "Activity", "setting": "[6]", "value": 5.6, "unit": "%"},
      {"measurement": "Activity", "setting": "[7]", "value": 17.8, "unit": "%"},
      {"measurement": "Activity", "setting": "SH-SY5Y", "value": "Active"},
      {"measurement": "Activity", "setting": "HeLa [8]", "value": 4.6, "unit": "%"},
      {"measurement": "Activity", "setting": "[9]", "value": "15.7 to 30.1", "unit": "%"},
      {"measurement": "Activity", "setting": "[10]", "value": 46.4, "unit": "%"},
      {"measurement": "IC50", "setting": "[11]", "value": 0.06, "unit": "µM"},
      {"measurement": "inhibition", "setting": "HeLa [12]", "value": "Dose-dependent effect"},
      {"measurement": "Activity", "setting": "[13]", "value": 31.7, "unit": "%"},
      {"measurement": "Activity", "setting": "[14]", "value": 22.2, "unit": "%"},
      {"measurement": "IC50", "setting": "[15]", "value": 0.19, "unit": "µM"},
      {"measurement": "Activity", "setting": "[16]", "value": 82.6, "unit": "%"},
      {"measurement": "Activity", "setting": "[17]", "value": 20.8, "unit": "%"},
      {"measurement": "Activity", "setting": "[18]", "value": 9.7, "unit": "%"},
      {"measurement": "Activity", "setting": "[19]", "value": 58.8, "unit": "%"},
      {"measurement": "Activity", "setting": "[20]", "value": 25.3, "unit": "%"},
      {"measurement": "Activity", "setting": "[21]", "value": 74.6, "unit": "%"},
      {"measurement": "Activity", "setting": "[22]", "value": 4.3, "unit": "%"},
      {"measurement": "Activity", "setting": "[23]", "value": 13.4, "unit": "%"},
      {"measurement": "Activity", "setting": "[24]", "value": 18.1, "unit": "%"},
      {"measurement": "IC50", "setting": "[25]", "value": 0.38, "unit": "µM"},
      {"measurement": "Activity", "setting": "[26]", "value": 42.9, "unit": "%"},
      {"measurement": "IC50", "setting": "[27]", "value": 0.21, "unit": "µM"},
      {"measurement": "Activity", "setting": "[28]", "value": 36.9, "unit": "%"},
      {"measurement": "Activity", "setting": "[29]", "value": "59.5 to 78.1", "unit": "%"},
      {"measurement": "Activity", "setting": "[30]", "value": 23.8, "unit": "%"},
      {"measurement": "Activity", "setting": "[31]", "value": 8.3, "unit": "%"}
    ]}
  ]
}
